Values after ≈ are worked out from the molar mass of the structure shown. Active and inactive are the calls of the source. The calls are words filed in the database; no cut-off is given here.
How the values were obtained:
[1] = Drug uptake in CD1 mouse testes at 3 mg/kg, iv; type: ADME, organism-based, Testis; set-up: dose 3 mg/kg, route intravenous; details: in vivo
[2] = Metabolic stability in CD1 mouse liver microsomes assessed as parent compound remaining at 10^-6 M after 60 mins; type: ADME, Microsome; details: read-out: Stability
In short: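 CD-1 mouse liver microsomes incubated with compound at 1.0 × 10–6 M for 60 min; percent parent compound remaining determined.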

Mus musculus [3] = test: Inhibition of spermatogenesis in CD1 mouse assessed as presence of vacuolar-like spaces at 10 mg/kg, po for 7 days measured after 1 month by bright-field microscopic analysis; type: functional, organism-based; set-up: dose 10 mg/kg
In short: (§1)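 Male CD1 mice dosed by oral gavage at 2 or 10 mg/kg daily for 7 days, controls vehicle only; testes and epididymides collected one month post-treatment for histological staging of tubules (spermatid alignment at stage VIII, sperm release at stage IX).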

Mus musculus [4] = test: Effect on spermatogenesis in CD1 mouse assessed as sperm release into testicular lumen at 10 mg/kg, iv after 6 days; type: functional, organism-based; set-up: dose 10 mg/kg
In short: (§2)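 Male mice given 10 mg/kg intravenously daily; testes examined histologically at end of treatment (6 days, n = 2; 7 days, n = 2) for spermatid alignment and sperm release into the lumen; vehicle controls.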

Mus musculus [5] = test: Inhibition of spermatogenesis in CD1 mouse assessed as change in motility of epididymal sperm at 10 mg/kg, po for 7 days measured after 1 month by bright-field microscopic analysis; type: functional, organism-based; set-up: dose 10 mg/kg
[6] = Metabolic stability in CD1 mouse intestinal microsomes assessed as parent compound remaining at 10^-6 M after 60 mins; type: ADME, Intestine; details: read-out: Stability
In short: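 CD-1 mouse intestinal microsomes incubated with compound at 1.0 × 10–6 M for 60 min; percent parent remaining determined.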

Mus musculus [7] = test: Toxicity in CD1 mouse assessed as change in body weight at 2 to 10 mg/kg, po; type: organism-based; set-up: dose 2-10 mg/kg, route oral; details: in vivo
In short: (§3)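 Male CD1 mice gavaged daily with 2 or 10 mg/kg for 7 days, vehicle controls; body weight followed throughout; testes weighed one month post-treatment; mean ± SD of five mice per regimen, paired Student's t-test against age-matched controls.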

Mus musculus [8] = test: Inhibition of spermatogenesis in CD1 mouse assessed as change in alignment of step 16 spermatids at lumen in stage 8 tubules in testes at 2 to 10 mg/kg, po for 7 days measured after 1 month by bright-field microscopic analysis relative to control; type: functional, organism-based; in short: as §1
[9] = Aqueous solubility of the compound in PBS at pH 7.4; type: physicochemical; details: buffer
In short: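 Aqueous solubility determined in PBS buffer, pH 7.4; tested range <1–200 μM.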

[10] = Drug uptake in CD1 mouse testes at 39 mg/kg, po; type: ADME, organism-based, Testis; set-up: dose 39 mg/kg, route oral; details: in vivo
Mus musculus [11] = test: Effect on spermatogenesis in CD1 mouse at 10 mg/kg, iv for 7 days measured after 4 weeks; type: functional, organism-based; set-up: dose 10 mg/kg
In short: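 Male mice dosed intravenously at 10 mg/kg; testes examined histologically 4 weeks post-treatment for spermatogenesis.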

Mus musculus [12] = test: Inhibition of spermatogenesis in CD1 mouse assessed as asynchronization of spermatogenic cell association at 10 mg/kg, po for 7 days measured after 1 month by bright-field microscopic analysis; type: functional, organism-based; set-up: dose 10 mg/kg; in short: as §1
Mus musculus [13] = test: Effect on spermatogenesis in CD1 mouse assessed as disruptive effect on spermatid alignment at 10 mg/kg, iv after 6 days; type: functional, organism-based; set-up: dose 10 mg/kg; in short: as §2
Caco-2 [14] = test: Permeability from basolateral to apical side in human Caco2 cells at 10^-5 M at pH 6.5 to 7.4; type: ADME, cell-based; details: caco-2, pH 6.5, 10 µM
In short: (§4)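 Caco-2 monolayers with apical/basolateral pH gradient 6.5/7.4, compound at 1.0 × 10–5 M; apparent permeability (cm/s) measured in A→B and B→A directions, with percent recovery reported.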

Mus musculus [15] = test: Effect on spermatogenesis in CD1 mouse assessed as sperm release into testicular lumen at 10 mg/kg, iv after 7 days; type: functional, organism-based; set-up: dose 10 mg/kg; in short: as §2
Mus musculus [16] = test: Inhibition of spermatogenesis in CD1 mouse assessed as change in morphology of caudal epididymides at 10 mg/kg, po for 7 days measured after 1 month by bright-field microscopic analysis; type: functional, organism-based; set-up: dose 10 mg/kg; in short: as §1
[17] = molecular target: T1, Retinoic acid receptor alpha (Homo sapiens) (UniProt P10276); test: Antagonist activity at human RARalpha expressed in human HeLa cells assessed as inhibition of ATRA-induced RARE-chloramphenicol acetyltransferase reporter gene expression after 24 hrs by transactivation competition assay; type: cell-based
T1 sequence (whole entry): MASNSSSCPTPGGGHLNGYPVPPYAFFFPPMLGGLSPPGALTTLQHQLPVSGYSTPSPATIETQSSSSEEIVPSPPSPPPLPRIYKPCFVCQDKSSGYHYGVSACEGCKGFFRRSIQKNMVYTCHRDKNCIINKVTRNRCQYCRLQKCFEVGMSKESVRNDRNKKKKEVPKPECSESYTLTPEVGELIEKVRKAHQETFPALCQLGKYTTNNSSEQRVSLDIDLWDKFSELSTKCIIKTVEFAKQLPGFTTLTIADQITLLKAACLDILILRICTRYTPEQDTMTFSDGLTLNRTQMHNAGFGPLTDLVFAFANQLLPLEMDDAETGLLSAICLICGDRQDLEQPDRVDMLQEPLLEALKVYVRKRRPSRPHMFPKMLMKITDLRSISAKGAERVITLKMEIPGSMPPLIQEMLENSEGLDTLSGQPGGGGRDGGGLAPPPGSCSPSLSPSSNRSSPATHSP
In short: (§5)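 HeLa cells cotransfected with RAR constructs and a constant beta-galactosidase plasmid as internal control, given 10–7 M ATRA (submaximal) plus increasing concentrations of compound; CAT reporter expression measured after 24 h. RARα, RARβ and RARγ tested. Vehicle control was dilution medium without retinoid; ATRA served as positive control.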

Plasma [18] = test: Plasma protein binding in CD1 mouse at 10^-5 M; type: ADME, cell-free; details: 10 µM
In short: (§6)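 Binding to CD-1 mouse plasma proteins tested at 1.0 × 10–5 M; percent bound and percent recovery reported.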

Mus musculus [19] = test: Effect on spermatogenesis in CD1 mouse assessed as disruptive effect on spermatid alignment at 10 mg/kg, iv after 7 days; type: functional, organism-based; set-up: dose 10 mg/kg; in short: as §2
[20] = Partition coefficient, log D of the compound in n-octanol-PBS at 10^-4 M at pH 7.4; type: physicochemical; details: octanol/water, pH 7.4, 100 µM
In short: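 log D determined at pH 7.4 by n-octanol/PBS partitioning, reported as weighted average.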

[21] = molecular target: T1, Retinoic acid receptor alpha (Homo sapiens); test: Antagonist activity at human RARalpha expressed in human HeLa cells assessed as inhibition of ATRA-induced RARE transactivation after 24 hrs by chloramphenicol acetyltransferase reporter gene assay; type: cell-based; in short: as §5
Mus musculus [22] = test: Toxicity in CD1 mouse assessed as change in testicular weight at 2 to 10 mg/kg, po for 7 days relative to control; type: organism-based; set-up: dose 2-10 mg/kg, route oral; details: in vivo, 168 h; in short: as §3
[23] = Permeability from apical to basolateral side in human Caco2 cells assessed as drug recovery at 10^-5 M at pH 6.5 to 7.4; type: ADME, cell-based; details: Caco-2, pH 6.5, read-out: permeability; in short: as §4
Caco-2 [24] = test: Permeability from apical to basolateral side in human Caco2 cells at 10^-5 M at pH 6.5 to 7.4; type: ADME, cell-based; details: caco-2, pH 6.5, 10 µM; in short: as §4
Mus musculus [25] = test: Defect in spermatogenesis in CD1 mouse testicular tubules at 10 mg/kg, ip after 7 days; type: functional, organism-based; set-up: dose 10 mg/kg
In short: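 Male mice dosed intraperitoneally at 10 mg/kg daily for 7 days (n = 4); testicular tubules examined histologically one day post-treatment for retained spermatids, with defects quantified.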

[26] = Permeability from basolateral to apical side in human Caco2 cellsassessed as drug recovery at 10^-5 M at pH 6.5 to 7.4; type: ADME, cell-based; details: Caco-2, pH 6.5, read-out: permeability; in short: as §4
Plasma [27] = test: Fraction unbound in CD1 mouse plasma; type: ADME, cell-free; in short: as §6
Mus musculus [28] = test: Toxicity in CD1 mouse assessed as change in testosterone levels at 2 to 10 mg/kg, po for 7 days by enzyme immunoassay relative to control; type: organism-based; set-up: dose 2-10 mg/kg, route oral; details: in vivo, 168 h
In short: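 Male CD1 mice treated orally at two regimens (2 or 10 mg/kg daily, 7 days); sera collected for testosterone determination, values plotted for individual mice.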

[29] = Chemical stability of the compound by HPLC-MS analysis; type: physicochemical
Mus musculus [30] = test: Inhibition of spermatogenesis in CD1 mouse assessed as change in sperm release at stage 9 into lumen in testes at 2 to 10 mg/kg, po for 7 days measured after 1 month by bright-field microscopic analysis relative to control; type: functional, organism-based; in short: as §1
Plasma [31] = test: Drug recovery in CD1 mouse plasma 10^-5 M; type: ADME, cell-free; details: 10 µM; in short: as §6
Mus musculus [32] = test: Effect on spermatogenesis in CD1 mouse assessed as sperm release into testicular lumen at 2 to 10 mg/kg, po for 7 days; type: functional, organism-based; in short: as §1
Mus musculus [33] = test: Effect on spermatogenesis in CD1 mouse assessed as disruptive effect on spermatid alignment at 2 to 10 mg/kg, po for 7 days; type: functional, organism-based; in short: as §1

remaining at 1 h, 1 µM [2] [%] | solubility [9] [µM] | PPB (Plasma [18]) [%] | logD [20] | recovery at 10 µM [23] [%] | permeability (Caco-2 [24]) [×10⁻⁶ cm/s] | Stability [29] | Drug recovery (Plasma [31]) [%] | Structure (SMILES) | inhibition (Mus musculus [3]) | inhibition (Mus musculus [5]) | Activity (Mus musculus [7]) | inhibition (Mus musculus [8]) | inhibition (Mus musculus [12]) | inhibition (Mus musculus [16]) | Activity (Mus musculus [22]) | Activity (Mus musculus [28]) | inhibition (Mus musculus [30]) | other results
49 | 136 (≈ 56 µg/mL) | 99.2 | 3.84 | 20 | 8.3 | Stable | 99.8 | Cc1ccc(C2=CCC(C)(C)c3ccc(C(=O)Nc4ccc(C(=O)O)cc4)cc32)cc1 | inactive | inactive | Non-toxic | inactive | inactive | inactive | Non-toxic | Non-toxic | inactive | Drug uptake [1]: Active; Activity (Mus musculus [4]): Active; remaining at 1 h, 1 µM [6]: 86%; Drug uptake [10]: Not Active; Activity (Mus musculus [11]): inactive; Activity (Mus musculus [13]): Active; permeability (Caco-2 [14]): 0.7 ×10⁻⁶ cm/s; Activity (Mus musculus [15]): Active; Activity [17]: Active; Activity (Mus musculus [19]): Active; Activity [21]: Active; Activity (Mus musculus [25]): Active; recovery at 10 µM [26]: 46%; Fu (Plasma [27]): 0.8%
79 | 3.1 (≈ 1.18 µg/mL) | 95.3 | 3.25 | 14 | < 0.7 | Stable | 93.3 | CC1(C)CC=C(c2ccccc2)c2cc(/C=C/c3ccc(C(=O)O)cc3)ccc21 |  |  |  |  |  |  |  |  |  | Activity (Mus musculus [32]): Active; Activity (Mus musculus [33]): Active
 |  |  |  |  |  |  |  | CC1(C)CC=C(c2cnc3ccccc3c2)c2cc(C(=O)Nc3ccc(C(=O)O)cc3)ccc21 | inactive | inactive | Non-toxic | inactive | inactive | inactive | Non-toxic | Non-toxic | inactive | 

Source: ChEMBL document CHEMBL2384973, “Pharmacological activity of retinoic acid receptor alpha-selective antagonists in vitro and in vivo” (ACS Med Chem Lett, 2013)
